Assay results taken from PubChem BioAssay AID2434 (Vanderbilt High Throughput Screening Facility, 2010).
Calls of active or inactive are those of the source.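 Rule for the calls: active = an acetylcholine EC50 could be fitted from its dose curve with compound present at 10 µM; inactive = the rest.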

The compounds below were run against Muscarinic acetylcholine receptor M1 (Rattus norvegicus) (UniProt P08482) (assay: M1 acetylcholine potency enhancement by modulators – cell-based, ACh fold-shift, calcium, CHO-K1, mechanism study (AID 2434)). Conditions: CHO-K1 rat M1, Fluo-4 calcium.
Chain of Muscarinic acetylcholine receptor M1 (Rattus norvegicus) (P08482 whole entry, looked up): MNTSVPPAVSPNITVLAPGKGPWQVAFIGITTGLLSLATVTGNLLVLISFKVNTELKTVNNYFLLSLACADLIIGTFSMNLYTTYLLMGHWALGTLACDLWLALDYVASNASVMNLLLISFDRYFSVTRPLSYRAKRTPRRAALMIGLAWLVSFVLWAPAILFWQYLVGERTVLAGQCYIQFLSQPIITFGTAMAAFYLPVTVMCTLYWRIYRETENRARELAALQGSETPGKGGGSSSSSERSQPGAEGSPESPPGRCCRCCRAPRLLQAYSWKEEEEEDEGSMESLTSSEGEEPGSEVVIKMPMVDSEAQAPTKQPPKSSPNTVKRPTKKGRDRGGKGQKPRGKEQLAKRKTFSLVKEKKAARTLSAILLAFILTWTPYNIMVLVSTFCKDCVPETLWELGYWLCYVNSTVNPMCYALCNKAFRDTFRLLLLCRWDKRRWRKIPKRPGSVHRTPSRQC
Procedure, shortened: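 Assay system: Rat M1-expressing CHO-K1 cells, Fluo-4 loaded | Measured by: Fluo-4 calcium signal | Evaluation: Acetylcholine EC50 with compound compared to vehicle, variable-slope fits | Incubation: Dye loading 45–60 min at 37 °C, assay at 25 °C | Buffer or medium: HBSS assay buffer with HEPES and probenecid, pH 7.4 | Probe or stimulus: Eight-point acetylcholine dilution series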
Cc1cc(NC(=O)CS(=O)(=O)c2cn(Cc3cc(Br)ccc3F)c3ccccc23)no1 was tested, and the outcome was “active”.
With Cc1cc(NC(=O)CS(=O)(=O)c2cn(Cc3cccc(-c4cn[nH]c4)c3)c3cc(F)cc(F)c23)no1 the outcome was “active”.
For Cn1cc(-c2ccc(CN3C(=O)C(=O)c4ccccc43)c(F)c2)cn1, the outcome was “inactive”.
Cn1cc(-c2cc(F)c(CN3C(=O)C(=O)c4ccccc43)c(F)c2)cn1 was tested, and the outcome was “inactive”.
